Measurements taken from ChEMBL document CHEMBL1132277, “Probing the binding of indolactam-V to protein kinase C through site-directed mutagenesis and computational docking simulations” (J Med Chem, 1999).

Assays:
[1] = molecular target: T1, Protein kinase C delta type (Mus musculus, UniProt P28867); assay: Binding of Indolactam-V(ILV) to mutant Protein kinase C delta C1b domain (Pro11 to Gly)
Summary of the method: (§1)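 GST fusions of PKCδ C1b domains (wild type or point mutants) expressed in E. coli, used purified or as total lysates. Incubated 5 min at 18 °C with [3H]PDBu, phosphatidylserine, 1 mM EGTA and varying unlabelled (–)-ILV. Bound ligand separated by 35% poly(ethylene glycol) precipitation and centrifugation, then supernatant and pellet counted. Final ligand concentrations used in calculations. Where [3H]PDBu binding was insufficient, ILV affinity was left undetermined.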

[2] = molecular target: T1, Protein kinase C delta type; assay: Binding of Indolactam-V(ILV) to mutant Protein kinase C delta C1b domain (Gln27 to Val); summary of the method: as §1
[3] = molecular target: T1, Protein kinase C delta type; assay: Binding of Indolactam-V(ILV) to mutant Protein kinase C delta C1b domain (Phe13 to Gly); summary of the method: as §1
[4] = molecular target: T1, Protein kinase C delta type; assay: Binding of Indolactam-V(ILV) to mutant Protein kinase C delta C1b domain (Thr12 to Gly); summary of the method: as §1
[5] = molecular target: T1, Protein kinase C delta type; assay: Binding of Indolactam-V(ILV) to mutant Protein kinase C delta C1b domain (Tyr8 to Gly); summary of the method: as §1
[6] = molecular target: T1, Protein kinase C delta type; assay: Binding of Indolactam-V(ILV) to mutant Protein kinase C delta C1b domain (Leu20 to Gly); summary of the method: as §1
[7] = molecular target: T1, Protein kinase C delta type; assay: Binding of Indolactam-V(ILV) to wild-type Protein kinase C delta C1b domain; summary of the method: as §1

T1 sequence (P28867 whole entry, the tested form may be a part): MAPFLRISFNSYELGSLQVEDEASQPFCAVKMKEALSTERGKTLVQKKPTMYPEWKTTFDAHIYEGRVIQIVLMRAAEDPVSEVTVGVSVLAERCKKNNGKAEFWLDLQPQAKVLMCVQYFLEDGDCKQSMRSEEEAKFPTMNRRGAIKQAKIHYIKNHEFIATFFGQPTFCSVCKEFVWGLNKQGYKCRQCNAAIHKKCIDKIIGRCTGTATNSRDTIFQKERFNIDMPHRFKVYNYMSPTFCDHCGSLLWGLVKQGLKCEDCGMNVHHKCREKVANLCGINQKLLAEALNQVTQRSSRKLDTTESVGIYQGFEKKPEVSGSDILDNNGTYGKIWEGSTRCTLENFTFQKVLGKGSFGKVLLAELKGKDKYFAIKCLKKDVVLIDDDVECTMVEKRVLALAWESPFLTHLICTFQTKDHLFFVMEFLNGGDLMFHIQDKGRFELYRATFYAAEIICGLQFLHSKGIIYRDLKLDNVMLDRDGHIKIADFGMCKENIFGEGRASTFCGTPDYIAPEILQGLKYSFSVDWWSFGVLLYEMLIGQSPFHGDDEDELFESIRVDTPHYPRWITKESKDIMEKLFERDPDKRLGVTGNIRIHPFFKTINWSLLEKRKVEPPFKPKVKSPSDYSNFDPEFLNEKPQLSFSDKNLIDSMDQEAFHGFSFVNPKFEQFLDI

CC(C)[C@H]1C(=O)N[C@H](CO)Cc2c[nH]c3cccc(c23)N1C [INDOLACTUM]
Ki [1]: 7080 nM | Ki [2]: 1100 nM | Ki [3]: 10.9 nM | Ki [4]: 25.3 nM | Ki [5]: 658 nM | Ki [6]: 66.2 nM | Ki [7]: 2.01 nM
